21 compounds from ChEMBL document CHEMBL4257581, “Discovery of Small Molecule Splicing Modulators of Survival Motor Neuron-2 (SMN2) for the Treatment of Spinal Muscular Atrophy (SMA)” (J Med Chem, 2018) can be followed below.

Series [1] is described as follows: Lipophilicity, log D of the compound at pH 7.4. Format: physicochemical. The note with it: buffer.
A short description of series [2]: Clearance in Sprague-Dawley rat at 1 mg/kg, iv or 10 mg/kg, po. It is filed as ADME, organism-based. The note with it: in vivo.
The nature of series [3]: Oral bioavailability in Sprague-Dawley rat at 10 mg/kg. It is filed as ADME, organism-based. Particulars: in vivo.
Series [4] is described as follows: Permeability of the compound at 5 uM after 4 hrs by PAMPA. Format: ADME. On the technique in general: The PAMPA barrier holds no transporters, so it reflects passive diffusion.
Series [5] is described as follows: Drug level in Sprague-Dawley rat brain at 1 mg/kg, iv or 10 mg/kg, po after 7 hrs. The note with it: read-out: Drug uptake. It is filed as ADME, organism-based.
A short description of series [6]: AUC in Sprague-Dawley rat at 1 mg/kg, iv or 10 mg/kg, po. Format: ADME, organism-based. The note with it: in vivo.
The next series is filed under the species Mus musculus. Nature of the series: Stabilization of SMN2 mRNA in mouse myoblasts assessed as increase in SMN protein level by ELISA relative to DMSO control. Background: In an ELISA, binding on a coated surface is turned into a signal by an enzyme label.
Series [7] can be described thus: Oral bioavailability in mouse at 10 mg/kg. It is filed as ADME, organism-based. Particulars: in vivo. Put shortly:
(§1)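 Mouse PK: oral arm dosed at 10 mg/kg p.o. alongside a 1 mg/kg i.v. arm. Plasma and brain AUC were taken from the oral arm.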

Series [8] can be described thus: Intrinsic clearance in rat liver microsomes at 1 uM up to 30 mins in presence of NADPH by LC-MS/MS analysis. It is filed as ADME, microsome. Particulars: read-out: CLH. (Microsomes from liver hold many membrane-bound enzymes, among them those of drug oxidation.)
The nature of series [9]: AUC in mouse plasma at 10 mg/kg, po. It is filed as ADME, organism-based. The essentials: as §1
A short description of series [10]: Half life in mouse at 1 mg/kg, iv or 10 mg/kg, po. Format: ADME, organism-based. Particulars: in vivo. The essentials:
(§2)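 Mouse PK with dosing at 1 mg/kg i.v. and 10 mg/kg p.o.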

Series [11] is described as follows: AUC in mouse brain at 10 mg/kg, po. Format: ADME, organism-based. Put shortly: as §1
The nature of series [12]: Clearance in mouse at 1 mg/kg, iv or 10 mg/kg, po. It is filed as ADME, organism-based. Particulars: in vivo. Put shortly:
as §2

A short description of series [13]: Dissociation constant, pKa of the compound. It is filed as physicochemical.
A short description of series [14]: Plasma clearance in C57BL/6 mouse at 1 mg/kg, iv or 5 mg/kg, po. It is filed as ADME, organism-based. The essentials: (§3)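 Mice received single doses of 1 mg/kg i.v. or 5 mg/kg p.o. (n = 2). The vehicle was 10% 0.1 N HCl, 10% PG, 25 (20%) Solutol and 100 mM pH 5 citrate buffer. Plasma was sampled for PK parameters.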
Series [15] can be described thus: Drug level in brain in C57BL/6 mouse brain at 1 mg/kg, iv or 5 mg/kg, po. Particulars: in vivo, read-out: Drug uptake. Format: ADME, organism-based.
The species named for another series is Homo sapiens. Nature of the series: Stabilization of SMN2 mRNA in human spinal muscular atrophy patient derived fibroblasts by ELISA.
The nature of series [16]: Intrinsic clearance in mouse liver microsomes at 1 uM up to 30 mins in presence of NADPH by LC-MS/MS analysis. Format: ADME, microsome. Particulars: read-out: CLH.
A short description of series [17]: Solubility of the compound at pH 6.8. Format: physicochemical. The note with it: buffer.
Series [18] can be described thus: Oral bioavailability in C57BL/6 mouse at 5 mg/kg. Format: ADME, organism-based. The note with it: in vivo. Put shortly: as §3
The nature of series [19]: AUC (0 to 7 hrs) in C57BL/6 mouse plasma at 1 mg/kg, iv or 5 mg/kg, po. Format: ADME, organism-based. Put shortly: as §3
Series [20] is described as follows: Drug level in mouse brain at 10 mg/kg, po after 7 hrs. It is filed as ADME, organism-based. The note with it: read-out: Drug uptake. The essentials:
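Mouse PK at 10 mg/kg p.o. Brain concentration was measured at a single time point, 7 h after the oral dose.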

As usually defined, the logD is lipophilicity at a set pH, counting ionised and neutral species. For orientation: bioavailability means dose-corrected exposure relative to a reference, in per cent. By AUC is commonly meant the area under the concentration-time curve, a measure of exposure. Low values mean low exposure, high ones high exposure. In [1], `CC1(C)CC(Oc2ccc(-c3ccc(-c4cn[nH]c4)cc3O)nn2)CC(C)(C)N1` [BRANAPLAM] displayed a pH-dependent lipophilicity (logD) of 2.51. The clearance in series [2] was 25 mL/min/kg. The compound further returned a bioavailability in series [3] of 63%. Further, the “log(permeability)” value in [4] was -4.9. Besides, the concentration at 7 h in series [5] was 914 nM. Besides, in series [6], the exposure (AUC) amounted to 3.03 µM·h.

The compound `CN(c1ccc(-c2cc3cnccc3cc2O)nn1)C1CC(C)(C)NC(C)(C)C1` yielded a logD in series [1] of 3.07. In series [2], this compound displayed a clearance of 57 mL/min/kg. The bioavailability in [3] was found to be 100%. Also, the “log(permeability)” value in [4] was -4.3. Moreover, the concentration at 7 h in [5] is 630 nM. Also, the fold change (FC) in the series filed under Mus musculus was 2.6. Also, in [6], the AUC is 1.35 µM·h.

Turning to `CC1(C)CC(Nc2ccc(-c3cccc4ccccc34)nn2)CC(C)(C)N1`, the fold change (FC) in the series listed under Mus musculus came to 1.

Compound `CC1(C)CC(Cc2ccc(-c3ccc(-c4cn[nH]c4)cc3O)nn2)CC(C)(C)N1` displayed a logD in series [1] of 2.89. In addition, the “log(permeability)” value in [4] was -5.3.

The compound `CC1(C)CC(Oc2ccc(-c3ccc(-n4cccn4)cc3O)nn2)CC(C)(C)N1CC(F)(F)F` came in with a logD in series [1] of 4.65. Moreover, the fold change (FC) in the series listed under Mus musculus is 1.1.

`Oc1cc(-n2cccn2)ccc1-c1ccc(OC2CCNCC2)nn1` returned a logD in series [1] of 0.69.

`Oc1cc(-c2cn[nH]c2)ccc1-c1ccc(N2CCC3(CCCNC3)C2)nn1` (stereo not drawn) had a logD in series [1] of 1.2.

As a reminder, the half-life is how long it takes for the measured level to halve. A higher half-life goes with slow loss. Compound `CN(c1ccc(-c2cc3ccccc3cc2O)nn1)C1CC(C)(C)NC(C)(C)C1` registered a logD in series [1] of 4. This compound gave a bioavailability in series [7] of 100%. Besides, the microsomal CLint at 1 µM in [8] was found to be 17 µL/min/mg. Further, the exposure (AUC) worked out at 16.9 µM·h in [9] and 36.7 µM·h in series [11]. Further, the half-life in series [10] was 222 min. Besides, in the series filed under Mus musculus, the fold change (FC) lay in the range of 2.4 to 2.5. This compound also showed a clearance in series [12] of 56 mL/min/kg.

As to `CC1(C)CC(Nc2ccc(-c3ccc4ccccc4c3)nn2)CC(C)(C)N1`, the fold change (FC) in the series listed under Mus musculus came to 2.3.

The pKa is the pH at which an ionisable group is half protonated. Read a high pKa as a weaker acid or stronger base. The compound `Oc1cc(-n2cccn2)ccc1-c1ccc(OC2CCNCC2(F)F)nn1` (stereo not drawn) yielded a log distribution coefficient (logD) in [1] of 2.59. Besides, the pKa in [13] came to 5.89. The fold change (FC) in the series filed under Mus musculus was found to be 1.2.

`CN(c1ccc(-c2cc3ccccc3s2)nn1)C1CC(C)(C)NC(C)(C)C1` displayed a logD in series [1] of 3.4. The bioavailability in series [7] amounted to 100%. Further, in series [8], the microsomal CLint at 1 µM is 40 µL/min/mg. The values for the AUC in series [9] and in series [11] were 4.9 µM·h and 17.4 µM·h, respectively. Besides, in series [10], the half-life was 192 min. This compound yielded a clearance in series [12] of 100 mL/min/kg.

On to `CC1(C)CC(Oc2ccc(-c3ccc(-n4cccn4)cc3O)nn2)CC(C)(C)N1`, for which the logD in series [1] came out at 2.79. The pKa in series [13] came out at 10.1.

The term solubility denotes the concentration that dissolves in the medium under given conditions. Higher therefore signals much dissolved substance. The term AUC(0-t) denotes the area under the concentration-time curve up to a stated or last time point. Read a high AUC(0-t) as more exposure. As to `CC1(C)CC(Nc2ccc(-c3cc4ccccc4s3)nn2)CC(C)(C)N1`, the logD in series [1] is 2.67. The microsomal CLint at 1 µM was found to be 22.6 µL/min/mg in series [8] and 23.5 µL/min/mg in series [16]. In series [13], this compound registered a pKa of 10. The clearance in series [14] stood at 113 mL/min/kg. Moreover, the fold change (FC) in the series listed under Mus musculus stood at 2.5; in the series listed under Homo sapiens it was 1.5. Also, the concentration in [15] was less than 2.7 nM. The solubility in series [17] was more than 1000 µM. For the same compound, the bioavailability in series [18] amounted to 18%. The same compound showed an area under the curve AUC(0-t) in [19] of 0.4 µM·h.

`CN(c1ccc(-c2ccc(-n3ccc(N)n3)cc2O)nn1)C1CC(C)(C)NC(C)(C)C1`: the logD in series [1] was determined as 2.52. Also, in series [2], the clearance turned out to be 16 mL/min/kg. This compound showed a bioavailability in [3] of 4%. Besides, the “log(permeability)” value in [4] is -5.2. Moreover, the concentration at 7 h in series [5] was less than 2.4 nM. Also, in the series listed under Mus musculus, the fold change (FC) was found to be 2.8. Also, the AUC in series [6] is 0.092 µM·h.

Regarding `COc1cc(C#N)ccc1-c1ccc(N(C)C2CC(C)(C)NC(C)(C)C2)nn1`, in the series listed under Mus musculus, the fold change (FC) was determined as 2.3.

Turning to `CN(c1ccc(-c2ccc(-n3cccn3)cc2O)nn1)C1CC(C)(C)NC(C)(C)C1`, in series [1], the logD worked out at 3.11. Further, the pKa in series [13] is 10.3. For the same compound, the fold change (FC) in the series listed under Mus musculus stood at 3.1.

In [1], `Oc1cc(-c2cn[nH]c2)ccc1-c1ccc(N2C[C@H]3CNC[C@H]3C2)nn1` came in with a logD of 0.58.

`CN(c1ccc(-c2ccc(-c3cn[nH]c3)cc2O)nn1)C1CC(C)(C)NC(C)(C)C1` returned a logD in series [1] of 2.92. Moreover, the clearance in [2] came to 22 mL/min/kg. The compound also gave a bioavailability in [3] of 53%. Also, the “log(permeability)” value in [4] is on record as -5.4. Further, the concentration at 7 h in [5] was found to be 58 nM. For the same compound, the fold change (FC) in the series filed under Mus musculus was found to be 3.1. Further, the AUC in series [6] was 2.3 µM·h.

In turn, `CN(c1ccc(-c2ccc(C#N)cc2O)nn1)C1CC(C)(C)NC(C)(C)C1` registered a logD in series [1] of 3.2. Besides, the bioavailability in [7] was found to be 37%. In series [8], the microsomal CLint at 1 µM came to 7 µL/min/mg. In [9], this compound registered an exposure (AUC) of 5.2 µM·h. In [10], this compound had a half-life of 270 min. Moreover, in series [20], the concentration at 7 h was 2000 nM. Besides, the fold change (FC) in the series listed under Mus musculus worked out at 3.1. The compound further came in with a clearance in series [12] of 23 mL/min/kg.

In turn, `CN(c1ccc(-c2ccc(-n3cc(CO)cn3)cc2O)nn1)C1CC(C)(C)NC(C)(C)C1` came in with a logD in [1] of 2.16. The “log(permeability)” value in [4] is reported as -5.5.

Regarding `CN(c1ccc(-c2cc3cccnc3cc2O)nn1)C1CC(C)(C)NC(C)(C)C1`, the logD in series [1] came out at 3.23. The clearance in [2] came out at 35 mL/min/kg. In [3], this compound showed a bioavailability of 46%. Moreover, the “log(permeability)” value in [4] was -4.5. In addition, the concentration at 7 h in series [5] was 68 nM. For the same compound, the fold change (FC) in the series filed under Mus musculus turned out to be 2.9. The same compound had an exposure (AUC) in [6] of 1.17 µM·h.
